target: T1, Cannabinoid receptor 2 (Homo sapiens, UniProt P34972); assay: Displacement of [3H]-CP-55940 from human CB2 receptor expressed in CHO cell membranes after 1 hr by beta-counting analysis; conditions: not given
T1 sequence (P34972 whole entry): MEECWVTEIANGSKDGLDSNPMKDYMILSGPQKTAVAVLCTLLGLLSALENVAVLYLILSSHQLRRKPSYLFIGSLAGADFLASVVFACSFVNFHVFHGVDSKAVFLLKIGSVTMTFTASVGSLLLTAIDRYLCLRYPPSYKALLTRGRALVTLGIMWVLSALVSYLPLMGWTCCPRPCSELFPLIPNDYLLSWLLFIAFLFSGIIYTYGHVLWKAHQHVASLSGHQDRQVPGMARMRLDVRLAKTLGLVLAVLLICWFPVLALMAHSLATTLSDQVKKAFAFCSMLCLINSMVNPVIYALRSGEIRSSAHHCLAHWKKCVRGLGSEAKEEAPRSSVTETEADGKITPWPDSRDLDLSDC

First: CCCCCn1c(=O)sc2cc(/C(=N\OC)C34CC5CC(CC(C5)C3)C4)ccc21
Second: CCCCCn1c(=O)sc2cc(/C(=N\O)C34CC5CC(CC(C5)C3)C4)ccc21
The Ki of the first is 1.7-fold higher: 438 nM for the first, 251 nM for the second.

Going from `CC(C)n1c(=O)sc2cc(C(=O)C34CC5CC(CC(C5)C3)C4)ccc21` to `CCCCCCn1c(=O)sc2cc(C(=O)C34CC5CC(CC(C5)C3)C4)ccc21`, the Ki falls from 281 nM to 39 nM (7.2-fold). The second binds more tightly here.

Compared with `CCCCCn1c(=O)sc2cc(C(=O)c3ccccc3)ccc21`, `CCCCCn1c(=O)sc2cc(C(=O)C3CCCC3)ccc21` is lower in Ki: greater than 1000 nM for the first, 210 nM for the second. The second binds more tightly here.

Going from `CCCCCn1c(=O)oc2cc(C(=O)C3CCCCC3)ccc21` to `CCCCCn1c(=O)sc2cc(C(O)C34CC5CC(CC(C5)C3)C4)ccc21` (stereo unspecified), the Ki falls from greater than 1000 nM to 272 nM. The second binds more tightly here.

Compared with `CCCCCn1c(=O)sc2cc(C(OC)C34CC5CC(CC(C5)C3)C4)ccc21` (stereo unspecified), `CCCC(C)(C)c1ccc2c(c1)OC(C)(C)[C@@H]1CC=C(C)C[C@@H]21` is 43-fold lower in Ki: 344 nM for the first, 8 nM for the second.

target: T1, Cannabinoid receptor 2; assay: Agonist activity at human CB2 receptor expressed in CHO cell membranes assessed as [35S]GTPgammaS binding after 1 hr by beta-counting analysis; assay type: functional; conditions: not given

Work on `CCCCCCn1c(=O)sc2cc(C(=O)C34CC5CC(CC(C5)C3)C4)ccc21` yielded an EC50 of 32.8 nM.

species on record: Homo sapiens; assay: Selectivity index, ratio of Ki for human CB1 receptor expressed in CHO cell membranes to Ki for human CB2 receptor expressed in CHO cell membranes; assay type: cell-based; conditions: not given

`CC(C)n1c(=O)sc2cc(C(=O)C34CC5CC(CC(C5)C3)C4)ccc21` and `CCCCCCn1c(=O)sc2cc(C(=O)C34CC5CC(CC(C5)C3)C4)ccc21` cannot be ordered by Ratio Ki: greater than 4 for the first, 23 for the second.

`CCCCCn1c(=O)sc2cc(/C(=N\O)C34CC5CC(CC(C5)C3)C4)ccc21` and `CCCCCn1c(=O)sc2cc(C(O)C34CC5CC(CC(C5)C3)C4)ccc21` (stereo unspecified) cannot be ordered by Ratio Ki: greater than 4 for the first, greater than 4 for the second.

`CCCCCn1c(=O)sc2cc(C(OC)C34CC5CC(CC(C5)C3)C4)ccc21` (stereo unspecified) and `CCCCCn1c(=O)sc2cc(C(=O)C3CCCC3)ccc21` cannot be ordered by Ratio Ki: greater than 3 for the first, greater than 5 for the second.

Compound `CCCC(C)(C)c1ccc2c(c1)OC(C)(C)[C@@H]1CC=C(C)C[C@@H]21` has a Ratio Ki greater than 125.

target: T1, Cannabinoid receptor 2; assay: Agonist activity at human CB2 receptor; conditions: not given

Going from `CCS(=O)(=O)Nc1ccc2c(c1)nc(C(C)(C)C)n2CC1CCC(F)(F)CC1` to `CC(C)(C)NC(=O)c1nn(-c2ccc(F)cc2F)c2c1[C@H]1CC[C@@H]2C1` [TEDALINAB], the Ki rises from 0.87 nM to 11.8 nM (14-fold). The first binds more tightly here.

target: T1, Cannabinoid receptor 2; assay: Displacement of [3H]-CP-55940 from human CB2 receptor expressed in CHO cell membranes at 10 uM after 1 hr by beta-counting analysis; conditions: not given
Method in brief: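 Competition binding to hCB2-CHO membranes (40 μg) with [3H]-CP-55,940 1 nM in Tris-HCl/MgCl2/EDTA/0.5% BSA buffer, pH 7.4, 1 h at 30°C. Final DMSO was below 0.1%. Filtration on GF/B, then β-count; HU-210 10 µM defined nonspecific binding. Compounds were first screened at 10 μM.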

`CCCCCn1c(=O)sc2cc(/C(=N\OC)C34CC5CC(CC(C5)C3)C4)ccc21` and `CCCCCn1c(=O)sc2cc(/C(=N\O)C34CC5CC(CC(C5)C3)C4)ccc21` cannot be ordered by inhibition: greater than 60% for the first, greater than 60% for the second.

`CC(C)n1c(=O)sc2cc(C(=O)C34CC5CC(CC(C5)C3)C4)ccc21` and `CCCCCCn1c(=O)sc2cc(C(=O)C34CC5CC(CC(C5)C3)C4)ccc21` cannot be ordered by inhibition: greater than 60% for the first, greater than 60% for the second.

`CCCCCn1c(=O)sc2cc(C(=O)c3ccccc3)ccc21` and `CCCCCn1c(=O)sc2cc(C(=O)C3CCCC3)ccc21` cannot be ordered by inhibition: greater than 60% for the first, greater than 60% for the second.

`CCCCCn1c(=O)oc2cc(C(=O)C3CCCCC3)ccc21` and `CCCCCn1c(=O)sc2cc(C(O)C34CC5CC(CC(C5)C3)C4)ccc21` (stereo unspecified) cannot be ordered by inhibition: greater than 60% for the first, greater than 60% for the second.

`CCCCCn1c(=O)sc2cc(C(OC)C34CC5CC(CC(C5)C3)C4)ccc21` (stereo unspecified) was tested, and the inhibition was greater than 60%.

test system: HT-29; assay: Cytotoxicity against human HT-29 cells at 10 uM after 72 hrs by MTS assay relative to control; assay type: cell-based; conditions: ht-29, 72 h
Method in brief: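 HT29 cells were grown in DMEM-Glutamax with 10% FBS at 37°C and 5% CO2. They were seeded at 3000 cells/well in triplicate and allowed 24 h. Compounds were added at 10 μM with DMSO below 0.1%, for 72 h. Read-out was the MTS colorimetric test, given as % proliferation inhibition from ≥4 experiments in duplicate.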

`CCCCCCn1c(=O)sc2cc(C(=O)C34CC5CC(CC(C5)C3)C4)ccc21` showed an Activity of 0%.

target: T2, Cannabinoid receptor 1 (Homo sapiens, UniProt P21554); assay: Displacement of [3H]-CP-55940 from human CB1 receptor expressed in CHO cell membranes after 1 hr by beta-counting analysis; conditions: not given
T2 sequence (P21554 whole entry): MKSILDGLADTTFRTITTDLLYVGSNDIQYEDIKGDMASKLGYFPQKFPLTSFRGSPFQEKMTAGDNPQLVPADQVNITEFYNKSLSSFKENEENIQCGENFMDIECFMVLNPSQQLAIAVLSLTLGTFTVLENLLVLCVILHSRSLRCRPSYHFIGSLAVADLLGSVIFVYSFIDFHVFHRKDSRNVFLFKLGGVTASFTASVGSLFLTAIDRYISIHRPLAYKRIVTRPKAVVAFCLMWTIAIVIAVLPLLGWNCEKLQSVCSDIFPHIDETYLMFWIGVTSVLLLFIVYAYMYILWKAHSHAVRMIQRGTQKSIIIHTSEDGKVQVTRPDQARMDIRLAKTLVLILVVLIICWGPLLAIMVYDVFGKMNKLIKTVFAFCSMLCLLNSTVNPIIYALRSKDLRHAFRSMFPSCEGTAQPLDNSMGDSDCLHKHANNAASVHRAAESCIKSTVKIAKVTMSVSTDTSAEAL

Going from `CC(C)n1c(=O)sc2cc(C(=O)C34CC5CC(CC(C5)C3)C4)ccc21` to `CCCCCCn1c(=O)sc2cc(C(=O)C34CC5CC(CC(C5)C3)C4)ccc21`, the Ki falls from greater than 1000 nM to 903 nM. The second binds more tightly here.

`CCCCCn1c(=O)sc2cc(/C(=N\O)C34CC5CC(CC(C5)C3)C4)ccc21` and `CCCCCn1c(=O)sc2cc(C(O)C34CC5CC(CC(C5)C3)C4)ccc21` (stereo unspecified) cannot be ordered by Ki: greater than 1000 nM for the first, greater than 1000 nM for the second.

`CCCCCn1c(=O)sc2cc(C(OC)C34CC5CC(CC(C5)C3)C4)ccc21` (stereo unspecified) and `CCCCCn1c(=O)sc2cc(C(=O)C3CCCC3)ccc21` cannot be ordered by Ki: greater than 1000 nM for the first, greater than 1000 nM for the second.

Work on `CCCC(C)(C)c1ccc2c(c1)OC(C)(C)[C@@H]1CC=C(C)C[C@@H]21` yielded a Ki greater than 1000 nM.

target: T2, Cannabinoid receptor 1; assay: Agonist activity at human CB1 receptor; conditions: not given

First: CCS(=O)(=O)Nc1ccc2c(c1)nc(C(C)(C)C)n2CC1CCC(F)(F)CC1
Second: CC(C)(C)NC(=O)c1nn(-c2ccc(F)cc2F)c2c1[C@H]1CC[C@@H]2C1 [TEDALINAB]
The Ki of the first is 84-fold lower: 11.7 nM for the first, 985 nM for the second. The first binds more tightly here.

target: T1, Cannabinoid receptor 2; assay: Agonist activity at human CB2 receptor expressed in CHO cell membranes assessed as [35S]GTPgammaS binding after 1 hr by beta-counting analysis relative to control; assay type: functional; conditions: not given
Method in brief: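 Membranes from hCB2-CHO cells, 40 μg protein, in 50 mM Tris-HCl, 3 mM MgCl2, 1 mM EDTA, 100 mM NaCl, 0.1% BSA, pH 7.4, with 20 μM GDP. [35S]-GTPγS was 0.05 nM final, 1 h at 30°C. Filtration on GF/B, then β-counting. Nonspecific binding was set with 100 μM Gpp(NH)p.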

Compared with `Cc1c(C(=O)c2cccc3ccccc23)c2cccc3c2n1[C@H](CN1CCOCC1)CO3`, `CCCCCCn1c(=O)sc2cc(C(=O)C34CC5CC(CC(C5)C3)C4)ccc21` is lower in Emax: 181% for the first, 169% for the second.

— ChEMBL document CHEMBL4480384, “Benzo[d]thiazol-2(3H)-ones as new potent selective CB2 agonists with anti-inflammatory properties” (Eur J Med Chem, 2019)
